Experimental data published in ChEMBL document CHEMBL1129428 (J Med Chem, 1996).

Tests used:
Rattus norvegicus [1] = experiment: Compound was tested for anticonvulsant activity after Oral Administration into Rats by using MES screen test after 0.25h,dose 30 mg/kg; No activity was demonstarted; type: functional, organism-based; set-up: dose 30 mg/kg
Method in brief: (§1)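 Rats received the compound orally. […] Rats were tested in the MES screen at 0.25, 0.5, 1, 2 and 4 h. Each value is the number of rats protected out of 4. The test followed NINDS procedures.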

Mus musculus [2] = experiment: Toxicity after intraperitoneal injection into mice by using toxicity screen test after 0.5 hr; type: organism-based; settings: in vivo, ip
Method in brief: (§2)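 Mice injected intraperitoneally at 30, 100 and 300 mg/kg and examined 0.5 and 4 h afterwards. Each entry is the minimum dose giving activity (MES protection, scPTZ protection, or rotorod failure for neurotoxicity) in half or more of the mice. Activity is called absent if nothing occurs at 300 mg/kg.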

Rattus norvegicus [3] = experiment: Compound was tested for anticonvulsant activity after Oral Administration into rat by using MES screen test after 2 hr; type: functional
Method in brief: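 Rats dosed orally, typically at 50 mg/kg first, then mostly 12.5 mg/kg (some compounds at 30 mg/kg), and tested by maximal electroshock. Four rats per compound, scored at 0.25, 0.5, 1, 2 and 4 h as the number of rats protected out of 4.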

Rattus norvegicus [4] = experiment: Compound was tested for anticonvulsant activity after Oral Administration into Rats by using MES screen test after 0.5h,dose 30 mg/kg; number of rats out of four which were protected; type: functional; method in brief: as §1
Rattus norvegicus [5] = experiment: Compound was tested for anticonvulsant activity after Oral Administration into Rats by using MES screen test after 2h,dose 30 mg/kg; number of rats out of four which were protected; type: functional; method in brief: as §1
Rattus norvegicus [6] = experiment: Compound was tested for anticonvulsant activity after Oral Administration into Rats by using MES screen test after 1h,dose 30 mg/kg; number of rats out of four which were protected; type: functional; method in brief: as §1
Rattus norvegicus [7] = experiment: Compound was tested for anticonvulsant activity after Oral Administration into Rats by using MES screen test after 4h,dose 30 mg/kg; number of rats out of four which were protected; type: functional; method in brief: as §1
Mus musculus [8] = experiment: Compound was tested for toxicity after intraperitoneal injection into mice by using toxicity screen test after 4 hr; type: organism-based; settings: in vivo, ip; method in brief: as §2
Mus musculus [9] = experiment: Anticonvulsant activity after intraperitoneal injection into mice by using scPTZ screen after 0.5 hr; type: functional
Mus musculus [10] = experiment: Anticonvulsant activity after intraperitoneal injection into mice by using MES screen test after 0.5 hr; type: functional
[11] = Compound was tested for toxicity after intraperitoneal injection into mice by using neurotoxicity screen test after 2 hr; type: organism-based; settings: mouse, in vivo, ip
Method in brief: (§3)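 Quantitative intraperitoneal mouse testing in the MES, scPTZ or rotorod neurotoxicity screens at the peak time given for each compound (0.25–2 h). ED50 or TD50 reported in mg/kg with 95% CI and slope (SE).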

[12] = Compound was tested for toxicity after oral administration in rat by using neurotoxicity screen test after 0.25-24 hr; type: organism-based; settings: in vivo
Method in brief: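 Rat neurotoxicity after oral dosing, observed at 0.25, 0.5, 1, 2, 4, 6, 8 and 24 h (8 h omitted for one compound).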

Mus musculus [13] = experiment: Anticonvulsant activity after intraperitoneal injection into mice by using scPTZ screen test after 4 hr; type: functional
Mus musculus [14] = experiment: Anticonvulsant activity after intraperitoneal injection into mice measured in a maximal electroshock scree (MES) screen; type: functional
Rattus norvegicus [15] = experiment: Compound was tested for anticonvulsant activity after Oral Administration into Rats by using MES screen test after 0.25h,dose 30 mg/kg; number of rats out of four which were protected; type: functional; method in brief: as §1
Rattus norvegicus [16] = experiment: Compound was tested for anticonvulsant activity after Oral Administration into Rats by using MES screen test after 2h,dose 50 mg/kg; number of rats out of four which were protected; type: functional; method in brief: as §1
Rattus norvegicus [17] = experiment: Compound was tested for anticonvulsant activity after Oral Administration into Rats by using MES screen test after 0.25h,dose 50 mg/kg; number of rats out of four which were protected; type: functional; method in brief: as §1
Mus musculus [18] = experiment: Compound was tested for anticonvulsant activity after intraperitoneal injection into mice by using scPTZ screen test after 1 hr; type: functional; settings: ip; method in brief: as §3
Rattus norvegicus [19] = experiment: Compound was tested for anticonvulsant activity after Oral Administration into Rats by using MES screen test after 1h,dose 50 mg/kg; number of rats out of four which were protected; type: functional; method in brief: as §1
Rattus norvegicus [20] = experiment: Compound was tested for anticonvulsant activity after Oral Administration into Rats by using MES screen test after 0.5h,dose 50 mg/kg; number of rats out of four which were protected; type: functional; method in brief: as §1
[21] = Protection index = TD50/ED50; type: ADME; settings: read-out: PI
Mus musculus [22] = experiment: Compound was tested for anticonvulsant activity after intraperitoneal injection into mice by using MES screen test after 1 hr; type: functional; settings: ip; method in brief: as §3
Rattus norvegicus [23] = experiment: Compound was tested for anticonvulsant activity after Oral Administration into Rats by using MES screen test after 4h,dose 50 mg/kg; number of rats out of four which were protected; type: functional; method in brief: as §1
Rattus norvegicus [24] = experiment: Compound was tested for anticonvulsant activity after Oral Administration into Rats by using MES screen test after 1h,dose 12.5 mg/kg; number of rats out of four which were protected; type: functional; method in brief: as §1
Rattus norvegicus [25] = experiment: Compound was tested for anticonvulsant activity after Oral Administration into Rats by using MES screen test after 4h,dose 12.5 mg/kg; No activity was demonstarted; type: functional, organism-based; set-up: dose 12.5 mg/kg; method in brief: as §1
Rattus norvegicus [26] = experiment: Compound was tested for anticonvulsant activity after Oral Administration into Rats by using MES screen test after 2h,dose 12.5 mg/kg; number of rats out of four which were protected; type: functional; method in brief: as §1
Rattus norvegicus [27] = experiment: Anticonvulsant activity after oral administration into rats; type: functional; set-up: concentration or dose not given beside the values
Rattus norvegicus [28] = experiment: Compound was tested for anticonvulsant activity after Oral Administration into Rats by using MES screen test after 0.25h,dose 12.5 mg/kg; No activity was demonstarted; type: functional, organism-based; set-up: dose 12.5 mg/kg; method in brief: as §1
Rattus norvegicus [29] = experiment: Compound was tested for anticonvulsant activity after Oral Administration into Rats by using MES screen test after 4h,dose 12.5 mg/kg; number of rats out of four which were protected; type: functional; method in brief: as §1
[30] = Compound was tested for toxicity after intraperitoneal injection into mice by using neurotoxicity screen test after 1 hr; type: organism-based; settings: mouse, in vivo, ip; method in brief: as §3
[31] = Protection index = TD50/ED50 (MES); settings: mouse, in vivo; read-out: PI
Rattus norvegicus [32] = experiment: Compound was tested for anticonvulsant activity after Oral Administration into Rats by using MES screen test after 0.5h,dose 12.5 mg/kg; No activity was demonstarted; type: functional, organism-based; set-up: dose 12.5 mg/kg; method in brief: as §1
Rattus norvegicus [33] = experiment: Compound was tested for anticonvulsant activity after Oral Administration into Rats by using MES screen test after 1h,dose 12.5 mg/kg; No activity was demonstarted; type: functional, organism-based; set-up: dose 12.5 mg/kg; method in brief: as §1
Rattus norvegicus [34] = experiment: Compound was tested for anticonvulsant activity after Oral Administration into Rats by using MES screen test after 2h,dose 12.5 mg/kg; No activity was demonstarted; type: functional, organism-based; set-up: dose 12.5 mg/kg; method in brief: as §1

| SMILES | Dose (Mus musculus [2]) [mg/kg] | ED50 (Rattus norvegicus [3]) [mg/kg] | Activity (Rattus norvegicus [4]) | Activity (Rattus norvegicus [5]) | Activity (Rattus norvegicus [6]) | Activity (Rattus norvegicus [7]) | Dose (Mus musculus [8]) [mg/kg] | Dose (Mus musculus [9]) [mg/kg] | Dose (Mus musculus [10]) [mg/kg] | Dose (Mus musculus [14]) [mg/kg] | Activity (Rattus norvegicus [28]) | other results |
| --- | --- | --- | --- | --- | --- | --- | --- | --- | --- | --- | --- | --- |
| CC/C(=N/NC(N)=O)c1ccc(Oc2ccc(Cl)cc2)cc1 | 300 | 2.89 | 1 | 4 | 4 | 4 | 100 | 300 | 30 | – | – | Activity (Rattus norvegicus [1]): No activity; TD50 at 2 h [11]: < 100 mg/kg; TD50 [12]: > 500 mg/kg |
| C/C(=N/NC(N)=O)c1ccc(Sc2ccc(F)cc2)cc1 | 300 | 9.11 | 4 | 4 | 4 | 4 | 300 | – | 100 | 30 | – | Dose (Mus musculus [13]): 300 mg/kg; Activity (Rattus norvegicus [15]): 3 |
| Cc1ccc(Oc2ccc(/C=N/NC(N)=O)cc2)cc1 | – | 3.43 | – | – | – | – | – | – | 30 | 100 | – | Activity (Rattus norvegicus [16]): 4; Activity (Rattus norvegicus [17]): 3; ED50 (Mus musculus [18]): 88.6 mg/kg; Activity (Rattus norvegicus [19]): 4; Activity (Rattus norvegicus [20]): 4; selectivity ratio [21]: 2.3; ED50 (Mus musculus [22]): 14.7 mg/kg; TD50 at 2 h [11]: 204 mg/kg; TD50 [12]: > 500 mg/kg; Activity (Rattus norvegicus [23]): 4 |
| Cc1cc(C)cc(Oc2ccc(/C=N/NC(N)=O)cc2)c1 | – | – | – | – | – | – | – | 300 | 30 | 300 | No activity | Activity (Rattus norvegicus [24]): 3; Activity (Rattus norvegicus [25]): No activity; Activity (Rattus norvegicus [26]): 2; Activity (Rattus norvegicus [27]): 4 |
| CC/C(=N/NC(N)=O)c1ccc(Sc2ccccc2)cc1 | 100 | 18.6 | 3 | 3 | 4 | 4 | 100 | 100 | 30 | 30 | – | Activity (Rattus norvegicus [1]): No activity; Dose (Mus musculus [13]): 100 mg/kg |
| C/C(=N/NC(N)=O)c1ccc(Oc2ccc(C)cc2)cc1 | – | – | – | – | – | – | – | 30 | 30 | 100 | No activity | Activity (Rattus norvegicus [24]): 2; Activity (Rattus norvegicus [29]): 4; ED50 (Mus musculus [18]): 18.7 mg/kg; TD50 at 1 h [30]: 57.9 mg/kg; Activity (Rattus norvegicus [26]): 4; selectivity ratio [21]: 3.09; Activity (Rattus norvegicus [27]): 1; ED50 (Mus musculus [22]): 5.62 mg/kg; selectivity ratio [31]: 10.3 |
| CC/C(=N/NC(N)=O)c1ccccc1Oc1ccc(F)cc1 | – | – | – | – | – | – | 300 | – | – | – | No activity | Activity (Rattus norvegicus [32]): No activity; Activity (Rattus norvegicus [33]): No activity; Activity (Rattus norvegicus [34]): No activity; Activity (Rattus norvegicus [25]): No activity |
| C/C(=N/NC(N)=O)c1ccccc1Oc1ccc(F)cc1 | – | 43.4 | 1 | 3 | 3 | 2 | – | – | – | – | – | Activity (Rattus norvegicus [15]): 1 |
| NC(=O)N/N=C\c1ccc(OC(=O)c2ccccc2)cc1 | – | – | – | – | – | – | – | – | – | 300 | No activity | Activity (Rattus norvegicus [32]): No activity; Activity (Rattus norvegicus [33]): No activity; Activity (Rattus norvegicus [34]): No activity |
